Source: ChEMBL document CHEMBL4765236, “Insights into the Antimicrobial Activity and Cytotoxicity of Engineered α-Helical Peptide Amphiphiles” (J Med Chem, 2016)
Values after ≈ are worked out from the molar mass of the structure shown. Active and inactive are the calls of the source. The calls are words filed in the database; no cut-off is given here. Where a SMILES comes first, the peptide text is derived from it. Bridges are numbered along the chain shown (N, C = ends). [ ]: non-standard residue; d: D form. The star is where a group is joined. X1 = CC[C@H](C)CCCCC(=O)*; Dab = NCC[C@H](N)C(=O)O

How the values were obtained:
[1] = tested on: Salmonella paratyphi; experiment: Antibacterial activity against Salmonella paratyphi A CICC 20501 assessed as bacterial growth inhibition incubated for 18 to 24 hrs by microtiter broth dilution method; format: functional, Salmonella enterica subsp. enterica serovar Paratyphi A; conditions: Salmonella enterica, time 18-24 hrs
Method in brief: (§1)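 Log-phase bacteria grown at 37 °C in MHB, diluted to 10^5 CFU/mL, mixed 1:1 with serial peptide dilutions (peptide diluted in 0.01% acetic acid, 0.2% BSA); 37 °C for 18-24 h. MIC read by OD492 as lowest concentration giving no growth; mean of 3-5 independent experiments.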

[2] = tested on: Cell membrane; experiment: Induction of inner membrane permeabilization in Escherichia coli O157:H7 CICC 21530 assessed as cytoplasmic beta-galactosidase release at 1 times MIC using ONPG as substrate by […]; format: subcellular
[3] = tested on: Shigella flexneri; experiment: Antibacterial activity against Shigella flexneri CMCC 51571 assessed as bacterial growth inhibition incubated for 18 to 24 hrs by microtiter broth dilution method; format: functional; conditions: time 18-24 hrs
Method in brief: (§2)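 Log-phase cells (grown overnight at 37 °C, subcultured in MHB) diluted to 10^5 CFU/mL in MHB and mixed 1:1 with serial peptide dilutions prepared in 0.01% acetic acid/0.2% BSA. Incubated 37 °C for 18-24 h. MIC is the lowest concentration giving no growth by OD492. Reported as the average of 3-5 independent experiments.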

[4] = tested on: Bacillus cereus; experiment: Antibacterial activity against Bacillus cereus CMCC 63301 assessed as bacterial growth inhibition incubated for 18 to 24 hrs by microtiter broth dilution method; format: functional; conditions: time 18-24 hrs; method in brief: as §2
[5] = Hemolytic activity against human red blood cells assessed as hemoglobin release at 64 uM measured after 1 hr by microplate reader analysis relative to control; format: ADME, cell-based, Erythrocyte; conditions: read-out: Activity
Method in brief: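 Fresh heparinized human RBCs washed in 10 mM PBS pH 7.4, ~1% (v/v) suspension mixed 1:1 with peptide in PBS, 1 h at 37 °C; after centrifugation, supernatant absorbance at 540 nm. Percent hemolysis relative to PBS (0%) and 0.1% Triton X-100 (100%).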

[6] = tested on: Salmonella enteritidis; experiment: Antibacterial activity against Salmonella enteritidis CICC 21527 assessed as bacterial growth inhibition incubated for 18 to 24 hrs by microtiter broth dilution method; format: functional, Salmonella enterica subsp. enterica serovar Enteritidis; conditions: Salmonella enterica, time 18-24 hrs; method in brief: as §2
[7] = tested on: Salmonella enterica; experiment: Antibacterial activity against Salmonella choleraesuis ATCC 13312 assessed as bacterial growth inhibition incubated for 18 to 24 hrs by broth dilution method; format: functional; conditions: time 18-24 hrs; method in brief: as §1
[8] = tested on: RAW264.7; experiment: Cytotoxicity against mouse RAW264.7 cells assessed as increase in cell viability at 64 uM incubated for 24 hrs by MTT assay relative to control; format: cell-based; conditions: raw264.7, 24 h
Method in brief: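 RAW264.7 macrophages were grown in DMEM with 10% FBS, 2 mM glutamine and penicillin/streptomycin at 37 °C in 5% CO2. Cells seeded at 1.0-2.0 × 10^4 per well and treated with peptide (final 0.25-64 µM) for 24 h at 37 °C. MTT at 0.5 mg/mL added for 4 h, formazan dissolved in DMSO, read at 570 nm.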

[9] = tested on: Bacillus pumilus; experiment: Antibacterial activity against Bacillus pumilus CMCC 63202 assessed as bacterial growth inhibition incubated for 18 to 24 hrs by microtiter broth dilution method; format: functional; conditions: time 18-24 hrs; method in brief: as §2
[10] = tested on: Pseudomonas fluorescens; experiment: Antibacterial activity against Pseudomonas fluorescens CICC 21620 assessed as bacterial growth inhibition incubated for 18 to 24 hrs by microtiter broth dilution method; format: functional; conditions: time 18-24 hrs; method in brief: as §2
[11] = tested on: Vibrio parahaemolyticus; experiment: Antibacterial activity against Vibrio parahaemolyticus CICC 21617 assessed as bacterial growth inhibition incubated for 18 to 24 hrs by broth dilution method; format: functional; conditions: time 18-24 hrs; method in brief: as §2
[12] = tested on: Erythrocyte; experiment: Hemolytic activity against human red blood cells assessed as concentration required to cause 10% hemoglobin release measured after 1 hr by microplate reader analysis; format: ADME, cell-based
Method in brief: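 Fresh heparinized human RBCs washed three times in 10 mM PBS pH 7.4 and resuspended to about 1% (v/v) (5.4 × 10^8 cells/mL). Mixed 1:1 with peptide in PBS for 1 h at 37 °C, then centrifuged. Supernatant hemoglobin read at A540. PBS set as 0% and 0.1% Triton X-100 as 100% hemolysis. MHC is the concentration causing 10% hemolysis.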

[13] = Therapeutic index, ratio of MHC10 for human RBC to geometric mean of peptide MIC for Staphylococcus aureus ATCC 29213; format: toxicity; conditions: human red blood cells (RBC), pooled result: one value given for 9 cell lines, strains, targets or settings, read-out: TI
Method in brief: (§3)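 Therapeutic index = MHC (peptide concentration giving 10% hemolysis of human RBCs, 1 h, 37 °C, A540) divided by geometric mean of MICs from broth microdilution (10^5 CFU/mL in MHB, 37 °C, 18-24 h, OD492).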

[14] = tested on: Candida albicans; experiment: Antifungal activity against Candida albicans ATCC 10231 assessed as fungal growth inhibition incubated for 18 to 24 hrs by microtiter broth dilution method; format: functional; conditions: time 18-24 hrs; method in brief: as §2
[15] = tested on: Salmonella enterica subsp. enterica serovar Paratyphi B; experiment: Antibacterial activity against Salmonella paratyphi B CICC 21495 assessed as bacterial growth inhibition incubated for 18 to 24 hrs by microtiter broth dilution method; format: functional; conditions: time 18-24 hrs; method in brief: as §1
[16] = tested on: Salmonella paratyphi; experiment: Antibacterial activity against Salmonella paratyphi C CICC 21512 assessed as bacterial growth inhibition incubated for 18 to 24 hrs by microtiter broth dilution method; format: functional; conditions: Salmonella enterica, time 18-24 hrs; method in brief: as §1
[17] = tested on: Cell membrane; experiment: Induction of cell membrane depolarization in Escherichia coli O157:H7 CICC 21530 assessed as increase in fluorescence intensity at 0.5 to 2 times MIC preincubated for 90 mins followed by KCl addition and measured after 15 to 30 mins by DiSC3-5 staining based fluorescence spectroscopic technique; format: subcellular; conditions: time 105-120 min
[18] = Therapeutic index, ratio of MHC10 for human RBC to geometric mean of peptide MIC for Escherichia coli O157:H7 CICC 21530; format: toxicity; conditions: human red blood cells (RBC), pooled result: one value given for 11 cell lines, strains, targets or settings, read-out: TI; method in brief: as §3
[19] = tested on: Micrococcus luteus; experiment: Antibacterial activity against Micrococcus luteus CMCC 28001 assessed as bacterial growth inhibition incubated for 18 to 24 hrs by microtiter broth dilution method; format: functional; conditions: time 18-24 hrs; method in brief: as §2
[20] = tested on: Escherichia coli; experiment: Antibacterial activity against Escherichia coli ATCC 25922 assessed as bacterial growth inhibition incubated for 18 to 24 hrs by microtiter broth dilution method; format: functional; conditions: time 18-24 hrs; method in brief: as §2
[21] = tested on: Listeria monocytogenes; experiment: Antibacterial activity against Listeria monocytogenes CICC 21662 assessed as bacterial growth inhibition incubated for 18 to 24 hrs by microtiter broth dilution method; format: functional; conditions: time 18-24 hrs; method in brief: as §2
[22] = tested on: Salmonella typhimurium; experiment: Antibacterial activity against Salmonella typhimurium CMCC 51005 assessed as bacterial growth inhibition incubated for 18 to 24 hrs by microtiter broth dilution method; format: functional, Salmonella enterica subsp. enterica serovar Typhimurium; conditions: Salmonella enterica, time 18-24 hrs; method in brief: as §2
[23] = tested on: Staphylococcus aureus; experiment: Antibacterial activity against methicillin resistant Staphylococcus aureus ATCC 43300 assessed as bacterial growth inhibition incubated for 18 to 24 hrs by microtiter broth dilution method; format: functional; conditions: time 18-24 hrs; method in brief: as §1
[24] = tested on: Staphylococcus aureus; experiment: Antibacterial activity against Staphylococcus aureus ATCC 29213 assessed as bacterial growth inhibition incubated for 18 to 24 hrs by microtiter broth dilution method; format: functional; conditions: time 18-24 hrs; method in brief: as §2
[25] = tested on: Escherichia coli; experiment: Antibacterial activity against Escherichia coli ATCC 35150 assessed as bacterial growth inhibition incubated for 18 to 24 hrs by microtiter broth dilution method; format: functional; conditions: time 18-24 hrs; method in brief: as §2
[26] = tested on: Listeria monocytogenes; experiment: Antibacterial activity against Listeria monocytogenes CICC 21633 assessed as bacterial growth inhibition incubated for 18 to 24 hrs by microtiter broth dilution method; format: functional; conditions: time 18-24 hrs; method in brief: as §2
[27] = tested on: Staphylococcus aureus; experiment: Antibacterial activity against Staphylococcus aureus GIM 1.160 assessed as bacterial growth inhibition incubated for 18 to 24 hrs by microtiter broth dilution method; format: functional; conditions: time 18-24 hrs; method in brief: as §2
[28] = tested on: Escherichia coli; experiment: Antibacterial activity against Escherichia coli O157:H7 CICC 21530 assessed as bacterial growth inhibition incubated for 18 to 24 hrs by microtiter broth dilution method; format: functional; conditions: time 18-24 hrs; method in brief: as §1

Compound | MIC [1] | MIC [3] | MIC [4] | MIC [6] | MIC [7] | MIC [9] | MIC [10] | MIC [11] | MHC10 [12] | MIC [14] | MIC [15] | MIC [16] | selectivity ratio [18] | MIC [19] | also measured
CC[C@H](C)[C@H](NC(=O)CN)C(=O)NCC(=O)N[C@@H](C)C(=O)N[C@H](C(=O)N[C@@H](CC(C)C)C(=O)N[C@@H](CCCCN)C(=O)N[C@H](C(=O)N[C@@H](CC(C)C)C(=O)N[C@H](C(=O)N[C@H](C(=O)NCC(=O)N[C@@H](CC(C)C)C(=O)N1CCC[C@H]1C(=O)N[C@@H](C)C(=O)N[C@@H](CC(C)C)C(=O)N[C@H](C(=O)N[C@@H](CO)C(=O)N[C@@H](Cc1c[nH]c2ccccc12)C(=O)N[C@H](C(=O)N[C@@H](CCCCN)C(=O)N[C@@H](CCCNC(=N)N)C(=O)N[C@@H](CCCCN)C(=O)N[C@@H](CCCNC(=N)N)C(=O)N[C@@H](CCC(N)=O)C(=O)N[C@@H](CCC(N)=O)C(N)=O)[C@@H](C)CC)[C@@H](C)CC)[C@@H](C)O)[C@@H](C)O)C(C)C)C(C)C [MELITTIN] | 0.7 µM (≈ 1.99 µg/mL) | 0.7 µM (≈ 1.99 µg/mL) | 1.41 µM (≈ 4.01 µg/mL) | 1.41 µM (≈ 4.01 µg/mL) | 0.7 µM (≈ 1.99 µg/mL) | 0.35 µM (≈ 0.996 µg/mL) | 1.41 µM (≈ 4.01 µg/mL) | 1.41 µM (≈ 4.01 µg/mL) | 0.35 µM | 2.81 µM (≈ 8 µg/mL) | 0.35 µM (≈ 0.996 µg/mL) | 0.7 µM (≈ 1.99 µg/mL) | 0.44 | 0.7 µM (≈ 1.99 µg/mL) | Activity [2]: Active; hemolysis at 1 h, 64 µM [5]: 63.7%; Activity [8]: 1.85%; selectivity ratio [13]: 0.43; Activity [17]: Active
CC[C@H](C)CCCCC(=O)N[C@@H](CCN)C(=O)N[C@H](C(=O)N[C@@H](CCN)C(=O)N[C@H]1CCNC(=O)[C@H]([C@@H](C)O)NC(=O)[C@H](CCN)NC(=O)[C@H](CCN)NC(=O)[C@H](CC(C)C)NC(=O)[C@@H](Cc2ccccc2)NC(=O)[C@H](CCN)NC1=O)[C@@H](C)O (X1-[Dab]T[Dab][Dab][Dab][dF]L[Dab][Dab]T; lactam 4-C) | 0.77 µM (≈ 0.927 µg/mL) | 0.77 µM (≈ 0.927 µg/mL) | 49.2 µM (≈ 59.2 µg/mL) | 1.54 µM (≈ 1.85 µg/mL) | 1.54 µM (≈ 1.85 µg/mL) | 49.2 µM (≈ 59.2 µg/mL) | 49.2 µM (≈ 59.2 µg/mL) | 0.77 µM (≈ 0.927 µg/mL) | > 98.34 µM | 49.2 µM (≈ 59.2 µg/mL) | 1.54 µM (≈ 1.85 µg/mL) | 3.07 µM (≈ 3.69 µg/mL) | 165 | > 98.3 µM | MIC [20]: 0.38 µM (≈ 0.457 µg/mL); MIC [21]: 24.6 µM (≈ 29.6 µg/mL); MIC [22]: 0.77 µM (≈ 0.927 µg/mL); MIC [23]: > 98.3 µM; MIC [24]: 49.2 µM (≈ 59.2 µg/mL); MIC [25]: 1.54 µM (≈ 1.85 µg/mL); MIC [26]: 12.3 µM (≈ 14.8 µg/mL); MIC [27]: 49.2 µM (≈ 59.2 µg/mL); MIC [28]: 3.07 µM (≈ 3.69 µg/mL)
